Laboratory results from ChEMBL document CHEMBL3102752, “Identification of novel drug scaffolds for inhibition of SARS-CoV 3-Chymotrypsin-like protease using virtual and high-throughput screenings” (Bioorg Med Chem, 2014).
Structures can show the parent of a compound that is named as a salt. Active and inactive are the calls of the source. The rule behind the calls is not given here.

Key:
[1] = biological target: T1, Replicase polyprotein 1ab (Severe acute respiratory syndrome-related coronavirus, UniProt P0C6X7); experiment: Inhibition of SARS coronavirus 3C-like protease using 5-FAM-TSATLQSGFRK(QXL520)-NH2 as substrate preincubated for 5 mins followed by substrate addition measured after 6 mins by FRET assay in presence of GSH
Outline: (§1)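 Enzyme preincubated 5 min with compound (0–200 μM, 2-fold series), then 15 μM FAM/QXL substrate added. Continuous fluorescence read for 6 min, in triplicate. IC50 from Hill fit over two to four independent assays.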

[2] = biological target: Replicase polyprotein 1ab (Severe acute respiratory syndrome-related coronavirus) (UniProt P0C6X7); experiment: Reversible inhibition of SARS coronavirus 3C-like protease using 5-FAM-TSATLQSGFRK(QXL520)-NH2 as substrate assessed as recovery rate at 20 x IC50 preincubated for 1 hr followed by compound washout by FRET assay in presence of GSH; parameters: scale not given: the % may be the effect or the level left
Outline: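 No-compound enzyme served as control. Samples desalted to remove compound; activity measured before and after buffer exchange by the IC50 assay.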

[3] = Inhibition of SARS coronavirus PL-protease; parameters: species or system Severe acute respiratory syndrome-related coronavirus
[4] = biological target: T1, Replicase polyprotein 1ab; experiment: Inhibition of SARS coronavirus 3C-like protease using 5-FAM-TSATLQSGFRK(QXL520)-NH2 as substrate preincubated for 5 mins followed by substrate addition measured after 6 mins by FRET assay; outline: as §1
[5] = biological target: Replicase polyprotein 1ab (Severe acute respiratory syndrome-related coronavirus) (UniProt P0C6X7); experiment: Inhibition of SARS coronavirus 3C-like protease using 5-FAM-TSATLQSGFRK(QXL520)-NH2 as substrate at 100 uM preincubated for 5 mins followed by substrate addition measured after 6 mins by FRET assay relative to control
[6] = biological target: Replicase polyprotein 1ab (Severe acute respiratory syndrome-related coronavirus) (UniProt P0C6X7); experiment: Inhibition of SARS coronavirus 3C-like protease using 5-FAM-TSATLQSGFRK(QXL520)-NH2 as substrate at 100 uM preincubated for 5 mins followed by substrate addition measured after 6 mins by FRET assay in presence of GSH relative to control
[7] = biological target: Replicase polyprotein 1ab (Severe acute respiratory syndrome-related coronavirus) (UniProt P0C6X7); experiment: Binding affinity to SARS coronavirus 3C-like protease using 5-FAM-TSATLQSGFRK(QXL520)-NH2 as substrate by SPR analysis
[8] = biological target: T1, Replicase polyprotein 1ab; experiment: Inhibition of SARS coronavirus 3C-like protease using 5-FAM-TSATLQSGFRK(QXL520)-NH2 as substrate
[9] = biological target: Replicase polyprotein 1ab (Severe acute respiratory syndrome-related coronavirus) (UniProt P0C6X7); experiment: Binding affinity to SARS coronavirus 3C-like protease using 5-FAM-TSATLQSGFRK(QXL520)-NH2 as substrate up to 200 uM by SPR analysis
Outline: (§2)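 Untagged native 3CLpro amine-coupled to CM5 chip (in 10 mM sodium acetate pH 5.0). Ethanolamine-blocked channel as reference. Running buffer HBS-P pH 7.4, 20 °C.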

[10] = biological target: Replicase polyprotein 1ab (Severe acute respiratory syndrome-related coronavirus) (UniProt P0C6X7); experiment: Binding affinity to SARS coronavirus 3C-like protease using 5-FAM-TSATLQSGFRK(QXL520)-NH2 as substrate up to 90 uM by SPR analysis; outline: as §2
[11] = biological target: T1, Replicase polyprotein 1ab; experiment: Competitive inhibition of SARS coronavirus 3C-like protease using 5-FAM-TSATLQSGFRK(QXL520)-NH2 as substrate by Dixon plot analysis
Outline: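 Best-fit inhibition model chosen by fitting competitive, non-competitive, uncompetitive or mixed equations to give Ki. Dixon plot; three independent assays.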

[12] = biological target: Ubiquitin carboxyl-terminal hydrolase isozyme L1 (Homo sapiens) (UniProt P09936); experiment: Inhibition of human UCH-L1
Ubiquitin carboxyl-terminal hydrolase isozyme L1 (Homo sapiens), sequence (P09936 whole entry, looked up): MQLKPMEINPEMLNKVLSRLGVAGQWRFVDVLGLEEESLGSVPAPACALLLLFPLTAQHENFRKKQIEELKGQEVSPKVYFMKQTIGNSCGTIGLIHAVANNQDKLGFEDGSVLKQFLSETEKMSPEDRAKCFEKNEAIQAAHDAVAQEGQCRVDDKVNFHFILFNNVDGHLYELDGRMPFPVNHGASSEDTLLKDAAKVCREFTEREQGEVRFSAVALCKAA
Outline: (§3)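 IC50 determined in triplicate with 32 positive and 32 negative controls per plate. Data fitted to a three-parameter Hill equation.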

[13] = biological target: T2, Dihydroorotase (Bacillus anthracis) (UniProt Q81WF0); experiment: Inhibition of Bacillus anthracis dihydroorotase; outline: as §3
T2 sequence (whole entry): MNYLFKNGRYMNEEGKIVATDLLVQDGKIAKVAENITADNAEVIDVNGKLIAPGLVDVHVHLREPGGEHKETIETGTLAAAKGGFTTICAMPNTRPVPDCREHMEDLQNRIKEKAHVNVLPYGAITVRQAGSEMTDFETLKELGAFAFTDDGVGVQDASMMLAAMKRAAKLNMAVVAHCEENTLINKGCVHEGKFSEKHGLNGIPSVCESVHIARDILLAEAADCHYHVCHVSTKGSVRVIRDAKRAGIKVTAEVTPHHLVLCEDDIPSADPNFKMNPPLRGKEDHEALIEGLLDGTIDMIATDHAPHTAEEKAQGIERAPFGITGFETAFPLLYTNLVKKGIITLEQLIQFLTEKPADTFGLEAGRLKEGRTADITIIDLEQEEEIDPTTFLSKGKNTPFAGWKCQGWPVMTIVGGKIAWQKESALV

Streptococcus pneumoniae = experiment: Inhibition of Streptococcus pneumoniae PurC; outline: as §3
Hepacivirus hominis = experiment: Inhibition of Hepatitis C virus NS3/4A protease; outline: as §3

S=C(NCc1cccnc1)SCc1cc(Cl)sc1Cl
IC50 [1]: 9.2 µM | Activity [2]: > 50% | IC50 [3]: > 200 µM | IC50 [4]: 0.16 µM

COc1ccc(C(=O)Cn2c(NCCO)nc3ccccc32)cc1
IC50 [1]: 40.9 µM | Activity [2]: 14.3% | inhibition [5]: inactive | inhibition [6]: inactive | IC50 [4]: 28.8 µM

COCCOCCn1c(CCCO)nc2ccccc21
IC50 [1]: 186 µM | inhibition [5]: inactive | inhibition [6]: inactive | IC50 [4]: 25.6 µM

CCCCC(CC)CNC(=N)NC(=N)NCCCCCCNC(=N)NC(=N)NCC(CC)CCCC (stereo not given) [ALEXIDINE DIHYDROCHLORIDE]
IC50 [1]: 17.8 µM | IC50 [3]: > 200 µM | IC50 [4]: 24.5 µM | Activity [7]: inactive | IC50 [8]: 25.1 µM

CCOc1ccc(S(=O)(=O)NCc2ccc3c(c2)OCO3)cc1C
IC50 [1]: 76.7 µM | Activity [2]: > 50% | inhibition [5]: inactive | IC50 [3]: > 200 µM | inhibition [6]: inactive | IC50 [4]: > 200 µM

Nc1ccc(F)c(S(=O)(=O)Nc2cccc(C(F)(F)F)c2)c1
IC50 [1]: > 200 µM | inhibition [5]: inactive | inhibition [6]: inactive | IC50 [4]: 29.8 µM

C(=C\c1ccccc1)/C[N+]1(C/C=C/c2ccccc2)CCN(C(c2ccccc2)c2ccccc2)CC1
IC50 [1]: 28.3 µM | IC50 [3]: > 200 µM | IC50 [4]: 29.8 µM | Activity [9]: Active

COc1ccc(N(CC(=O)NCc2ccco2)S(C)(=O)=O)cc1
IC50 [1]: 61.9 µM | inhibition [5]: inactive | Activity [10]: inactive | inhibition [6]: inactive | IC50 [4]: 16.1 µM

Cn1cnc2cc(NC(=O)c3ccc(Cl)cc3)ccc21
IC50 [1]: 30.9 µM | Activity [2]: > 50% | IC50 [3]: > 200 µM | IC50 [4]: 27.6 µM | Ki [11]: 27.5 µM | inhibition [12]: inactive | inhibition [13]: inactive | IC50 [8]: 18.2 µM | inhibition (Streptococcus pneumoniae): inactive | inhibition (Hepacivirus hominis): inactive

O=C(c1cncc(Br)c1)N1CCN(Cc2ccsc2)CC1
IC50 [1]: 24.5 µM | IC50 [3]: 105 µM | IC50 [4]: 10.8 µM | Activity [7]: inactive

COc1ccccc1CNC(=O)[C@H](C)NS(=O)(=O)c1ccccc1
inhibition [5]: inactive | inhibition [6]: inactive

OCCCc1nc2ccccc2n1CCOc1ccccc1
IC50 [1]: 74.5 µM | inhibition [5]: inactive | inhibition [6]: inactive | IC50 [4]: > 200 µM | Activity [7]: inactive

CN(CC(=O)NC1CCCC1)S(=O)(=O)c1cccc(Cl)c1
IC50 [1]: > 200 µM | IC50 [4]: 0.94 µM
